Measured values pooled from the literature.
Protocols differ between the studies behind these lines.

CC(C)C[C@H](NC(=O)[C@H](CC(C)C)NC(=O)[C@H](CCCCN)NC(=O)[C@H](CCCCN)NC(=O)[C@H](CCC(=O)O)NC(=O)[C@H](CC(C)C)NC(=O)[C@H](CCCCN)NC(=O)[C@H](CCCCN)NC(=O)[C@H](CC(C)C)NC(=O)[C@H](CC(C)C)NC(=O)[C@H](CCCCN)NC(=O)[C@H](CCCCN)NC(=O)[C@H](CC(C)C)NC(=O)[C@@H](N)CC(C)C)C(N)=O  IC50 (HCCC9810; cell growth or viability, CCK-8): 8320 nM
N=C(CC(O)c1cc2c(F)cc(F)cc2c2cc(C(F)(F)F)ccc12)Nc1ccccc1I (stereo not drawn)  IC50 (Plasmodium falciparum; parasite growth, ELISA; 3D7; 72 h, blood stage): 10.9 nM
CC(C)C[C@H](NC(=O)[C@H](CC(C)C)NC(=O)[C@H](CCCCN)NC(=O)[C@H](CCCCN)NC(=O)[C@H](CC(C)C)NC(=O)[C@H](CCC(=O)O)NC(=O)[C@H](CCCCN)NC(=O)[C@H](CCCCN)NC(=O)[C@H](CC(C)C)NC(=O)[C@H](CC(C)C)NC(=O)[C@H](CCCCN)NC(=O)[C@H](CCCCN)NC(=O)[C@H](CC(C)C)NC(=O)[C@@H](N)CC(C)C)C(N)=O  IC50 (HCCC9810; cell growth or viability, CCK-8): 24600 nM
N=C(CC(O)c1cc2c(F)cc(F)cc2c2cc(C(F)(F)F)ccc12)NCc1ccc(F)cc1 (stereo not drawn)  IC50 (Plasmodium falciparum; parasite growth, ELISA; 3D7; 72 h, blood stage): 1110 nM
CCN(CC)CCOc1ccc2c(c1)C(=O)c1cc(OCCN(CC)CC)ccc1-2  IC50 (Plasmodium falciparum; parasite growth; DD2; drug-resistant strain, blood stage): 556 nM
CCN1CCN(Cc2ccc(Nc3nc4ccc(Oc5ccnc(NC(=O)C6CCN(C)CC6)c5)cc4n3C)cc2C(F)(F)F)CC1  EC50 (Plasmodium falciparum; parasite growth, SYBR Green; DD2; blood stage): 116 nM
COc1cc(NC(=N)CC(O)c2cc3c(F)cc(F)cc3c3cc(C(F)(F)F)ccc23)ccc1Br (stereo not drawn)  IC50 (Plasmodium falciparum; parasite growth, ELISA; 3D7; 72 h, blood stage): 13.6 nM
COc1ccc2cc1Oc1ccc(cc1)C[C@H]1c3c(cc4c(c3Oc3cc5c(cc3OC)CCN(C)[C@@H]5C2)OCO4)CCN1C  IC50 (Plasmodium falciparum; parasite growth; K1; drug-resistant strain, blood stage): 91.4 nM
N.N.[Cl][Pt][Cl]  IC50 (RS4-11; cell growth or viability, ATP luminescence; 72 h): 610 nM
CC(C)C[C@H](NC(=O)[C@H](CCC(=O)O)NC(=O)[C@H](CCCCN)NC(=O)[C@H](CCCCN)NC(=O)[C@H](CC(C)C)NC(=O)[C@H](CC(C)C)NC(=O)[C@H](CCCCN)NC(=O)[C@H](CCCCN)NC(=O)[C@H](CC(C)C)NC(=O)[C@H](CC(C)C)NC(=O)[C@H](CCCCN)NC(=O)[C@H](CCCCN)NC(=O)[C@H](CC(C)C)NC(=O)[C@@H](N)CC(C)C)C(N)=O  IC50 (HCCC9810; cell growth or viability, CCK-8): 10200 nM
N=C(CC(O)c1cc2c(F)cc(F)cc2c2cc(C(F)(F)F)ccc12)Nc1cccc(F)c1 (stereo not drawn)  IC50 (Plasmodium falciparum; parasite growth, ELISA; 3D7; 72 h, blood stage): 2.1 nM
C[C@@H]1CC[C@H]2[C@@H](C)C(=O)O[C@@H]3O[C@@]4(C)CC[C@@H]1[C@]32OO4  IC50 (Plasmodium falciparum; parasite growth; DD2; drug-resistant strain, blood stage): 8.9 nM
CC(C)C[C@H](NC(=O)[C@H](CC(C)C)NC(=O)[C@H](CCCCN)NC(=O)[C@H](CCCCN)NC(=O)[C@H](CC(C)C)NC(=O)[C@H](CC(C)C)NC(=O)[C@H](CCCCN)NC(=O)[C@H](CCCCN)NC(=O)[C@H](CC(C)C)NC(=O)[C@H](CC(C)C)NC(=O)[C@H](CCCCN)NC(=O)[C@H](CCCCN)NC(=O)[C@H](CCC(=O)O)NC(=O)[C@@H](N)CC(C)C)C(N)=O  IC50 (HCCC9810; cell growth or viability, CCK-8): 6960 nM
N=C(CC(O)c1cc2c(F)cc(F)cc2c2cc(C(F)(F)F)ccc12)NC1CC(F)(F)C1 (stereo not drawn)  IC50 (Plasmodium falciparum; parasite growth, ELISA; 3D7; 72 h, blood stage): 80.2 nM
CO[C@H]1/C=C/O[C@@]2(C)Oc3c(C)c(O)c4c(O)c(c(/C=N/N5CCN(C6CCCC6)CC5)c(O)c4c3C2=O)NC(=O)/C(C)=C\C=C\[C@H](C)[C@H](O)[C@@H](C)[C@@H](O)[C@@H](C)[C@H](OC(C)=O)[C@@H]1C  IC50 (Plasmodium falciparum; parasite growth; DD2; drug-resistant strain, blood stage): 1980 nM
